Assay results as given in publication PMC7274130 (Biochimica et Biophysica Acta. Proteins and Proteomics, 2020).

How the values were obtained:
[1] = Degradation of [3H]-THF-γ2 on incubation with mouse whole blood; format: in vitro ADME; details: 37 °C, radio-TLC; for amount of minor degradation product, % of total: over the 60 min incubation with [3H]-THF
[2] = Degradation of [3H]-THF-γ2 on incubation with rat whole blood; format: in vitro ADME; details: 37 °C, radio-TLC, mean ± SD, n = 3
[3] = Degradation of [3H]-THF-γ2 on incubation with human whole blood; format: in vitro ADME; details: 37 °C, radio-TLC, mean ± SD, n = 3
Outline: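 Heparinized whole blood from three healthy male donors. 1 ml was pre-warmed 5 min at 37 °C, then spiked with [3H]-THF (Pro- or C-terminal Leu-labelled; final 93 nmol ml−1) and shaken at 37 °C, sampled 0–60 min. Stopped with ice-cold water/acetonitrile; supernatants were dichloromethane-extracted. The aqueous phase went to silica radio-TLC with 1 cm scintillation counting, and fragments were assigned by synthetic-peptide Rf. Mean ± […], n = 3.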

[4] = cited from earlier work
[5] = 60 min incubation with [3H]-THF

## H-LEDGPK-OH [1–6]
[1]
  amount of minor degradation product, % of total: < 10 % of total

## H-Glu-Asp-Gly-Pro-Lys-OH [2–6]
[1]; 60 min incubation with [3H]-THF, mean ± SD, n = 3
  concentration of degradation product, % of the total peptides present: 36.52% ± 2.69
[2]; 5 min incubation with [3H]-THF
  concentration of degradation product, % of the total peptides present: 4.72% ± 1.05
[2]; [5]
  concentration of degradation product, % of the total peptides present: 54.90% ± 0.87
[3]; 5 min incubation with [3H]-THF
  concentration of degradation product, % of the total peptides present: 2.16% ± 0.96

## H-LEDGPKFL-OH [THF-γ2]
[4]
  half-life of THF in human plasma: about 12 min

## H-Gly-Pro-Lys-Phe-Leu-OH [4–8]
[1]
  amount of minor degradation product, % of total: < 10 % of total

## H-DGPKFL-OH [3–8]
[2]; 20 min incubation with [3H]-THF
  concentration of degradation product, % of the total peptides present: 27.80% ± 3.32
[3]; [5]
  concentration of degradation product, % of the total peptides present: 30.36% ± 7.84
